Source: ChEMBL document CHEMBL1151419, “Antimicrobial effect of halocidin-derived peptide in a mouse model of Listeria infection” (Antimicrob Agents Chemother, 2007)
In brackets after ≈: the same amount, converted by molar mass. Activity calls are given as the source filed them. The calls are words filed in the database; no cut-off is given here. Bridge positions count the residues as written; N and C are the ends. Peptide text beside a SMILES is read from it. I, II: the chains in the order shown.

Legend:
[1] = test system: Staphylococcus aureus; test: Antimicrobial activity against methicillin-resistant Staphylococcus aureus CCARM 3695 treated with supernatant containing 2 mg drug incubated for 10 mins with PBS containing 50 % normal human serum centrifuged for 3 hrs by radial diffusion assay; format: functional, organism-based
In short: (§1)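 2 mg peptide incubated 10 min at 37°C in 2 ml PBS, either serum-free or with 50% heat-treated normal human serum. Spun 3 h at 295,000 x g, 4°C. Then 5 µl of supernatant tested by radial diffusion against mid-log MRSA (4 x 10^6 CFU/ml underlay, 3 h at 37°C, overlay, overnight); clear zones measured.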

[2] = test system: Listeria monocytogenes; test: Antimicrobial activity against Listeria monocytogenes ATCC 19111 after 18 hrs by broth microdilution assay; format: functional; details: ATCC 19111, 18 h
In short: (§2)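 Bacteria were grown overnight to stationary phase in Mueller-Hinton broth at 37°C and diluted to 2 x 10^5 CFU/ml. Line 3 used MHB plus 150 mM NaCl. Peptide stock (640 µg/ml in 0.01% acetic acid) was twofold serially diluted to 10 µg/ml, and 11 µl was added per 100 µl of cells. Turbidity was read after 18 h at 37°C; MIC was the minimum concentration visibly inhibiting growth.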

[3] = test system: Listeria monocytogenes; test: Antimicrobial activity against Listeria monocytogenes ATCC 19111 after 18 hrs by broth microdilution assay in presence of 150 mM NaCl; format: functional; details: ATCC 19111, 18 h; in short: as §2
[4] = test system: Staphylococcus aureus; test: Antimicrobial activity against methicillin-resistant Staphylococcus aureus CCARM 3695 after 18 hrs by broth microdilution assay in presence of 150 mM NaCl; format: functional; details: CCARM 3695, 18 h
In short: (§3)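 Same broth microdilution, but the medium was Mueller-Hinton broth supplemented with 150 mM NaCl. Inoculum 2 x 10^5 CFU/ml final. Peptide twofold series in 0.01% acetic acid (stocks 640 to 10 µg/ml). After 18 h at 37°C, MIC read as the lowest concentration with no visible growth.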

[5] = test system: Staphylococcus aureus; test: Antimicrobial activity against methicillin-resistant Staphylococcus aureus CCARM 3695 treated with sample containing 200 ug/ml drug incubated with PBS containing 50% normal human serum for 10 mins measured after 3 hrs by radial diffusion assay; format: functional, organism-based
In short: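 Normal human serum from three donors, heat-treated 30 min at 56°C. Peptide at 25–200 µg/ml in PBS with 50% serum, held 10 min at 37°C; 5 µl placed in 3-mm wells. Underlay: 1% agarose, 9 mM phosphate, 1 mM citrate, 0.3 mg/ml TSB, pH 7.4, with 4 x 10^6 CFU/ml mid-log MRSA. After 3 h at 37°C, overlaid (1% agarose, 6% TSB), incubated overnight. Clear zones in units (1 mm = 10 units); triplicate means.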

[6] = test system: Staphylococcus aureus; test: Antimicrobial activity against methicillin-resistant Staphylococcus aureus CCARM 3695 after 18 hrs by broth microdilution assay; format: functional; details: CCARM 3695, 18 h
In short: (§4)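 Broth microdilution (modified CLSI). Overnight stationary-phase Mueller-Hinton broth cultures diluted to 2 x 10^5 CFU/ml final. Peptide serially twofold diluted in 0.01% acetic acid (stock series 640 down to 10 µg/ml); 11 µl added to 100 µl of bacteria. After 18 h at 37°C, MIC taken as the lowest concentration preventing visible turbidity.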

[7] = test system: Enterococcus faecium; test: Antimicrobial activity against vancomycin-resistant Enterococcus faecium CCARM 5029 after 18 hrs by broth microdilution assay; format: functional; details: CCARM 5029, 18 h; in short: as §4
[8] = test system: Enterococcus faecium; test: Antimicrobial activity against vancomycin-resistant Enterococcus faecium CCARM 5029 after 18 hrs by broth microdilution assay in presence of 150 mM NaCl; format: functional; details: CCARM 5029, 18 h; in short: as §3
[9] = Toxicity against human erythrocytes in assay tube containing mixture of erythrocytes/Listeria monocytogenes cells at 40 ug/ml after 30 mins; format: cell-based; details: erythrocyte, 0.5 h
In short: (§5)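 Washed mid-log L. monocytogenes (final 1 x 10^5 CFU/ml) was mixed with human blood cells (final 5 x 10^8 cells/ml) and peptide (final 40 µg/ml) in PBS at 37°C. A peptide-free control was included. At 10, 20 and 30 min, aliquots were plated on TSA and colonies counted after overnight growth. Blood cells were counted by hemocytometer under light microscopy.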

[10] = test system: Listeria monocytogenes; test: Antibacterial activity against Listeria monocytogenes ATCC 19111 in assay tube containing mixture of erythrocyte/Listeria monocytogenes cells assessed as logarithmic reduction in CFU after 30 mins; format: functional; in short: as §5
[11] = test system: Staphylococcus aureus; test: Antimicrobial activity against methicillin-resistant Staphylococcus aureus CCARM 3695 treated with supernatant containing 2 mg drug incubated for 10 mins with PBS centrifuged for 3 hrs by radial diffusion assay; format: functional, organism-based; in short: as §1

Question: Which Activity [1] does the source give for `CC(C)C[C@H](NC(=O)CNC(=O)[C@H](Cc1cnc[nH]1)NC(=O)[C@H](Cc1cnc[nH]1)NC(=O)[C@H](CC(C)C)NC(=O)[C@H](CC(C)C)NC(=O)[C@H](C)NC(=O)[C@H](CC(N)=O)NC(=O)[C@H](CC(C)C)NC(=O)[C@H](Cc1c[nH]c2ccccc12)NC(=O)[C@@H](N)CCCCN)C(=O)N[C@@H](CC(N)=O)C(=O)N[C@@H](CSSC[C@H](NC(=O)[C@H](CC(N)=O)NC(=O)[C@H](CC(C)C)NC(=O)CNC(=O)[C@H](Cc1cnc[nH]1)NC(=O)[C@H](Cc1cnc[nH]1)NC(=O)[C@H](CC(C)C)NC(=O)[C@H](CC(C)C)NC(=O)[C@H](C)NC(=O)[C@H](CC(N)=O)NC(=O)[C@H](CC(C)C)NC(=O)[C@H](Cc1c[nH]c2ccccc12)NC(=O)[C@@H](N)CCCCN)C(=O)N[C@@H](C)C(=O)N[C@@H](CCCCN)C(=O)NCC(=O)N[C@H](C(=O)N[C@@H](CC(C)C)C(=O)N[C@@H](C)C(=O)O)C(C)C)C(=O)N[C@@H](C)C(=O)N[C@@H](CCCCN)C(=O)NCC(=O)N[C@H](C(=O)N[C@@H](CC(C)C)C(=O)N[C@@H](C)C(=O)O)C(C)C` (I: H-KWLNALLHHGLNCAKGVLA-OH / II: H-KWLNALLHHGLNCAKGVLA-OH; disulfide I:13-II:13) here?
Answer: inactive

Question: What about the MIC [2] of the same compound?
Answer: 4 µg/mL (≈ 0.972 µM)

Question: And the MIC [3]?
Answer: 8 µg/mL

Question: And the MIC [4]?
Answer: 8 µg/mL

Question: What about the Activity [5] of the same compound?
Answer: inactive

Question: What about the MIC [6] of the same compound?
Answer: 4 µg/mL (≈ 0.972 µM)

Question: And the MIC [7]?
Answer: 4 µg/mL (≈ 0.972 µM)

Question: What about the MIC [8] of the same compound?
Answer: 4 µg/mL

Question: For H-RRWVRRVRRVWRRVVRVVRRWVRR-OH, which Activity [9] is on record?
Answer: Toxic

Question: What about the Activity [10] of the same compound?
Answer: Active

Question: For `CC(C)C[C@H](NC(=O)CNC(=O)[C@H](Cc1cnc[nH]1)NC(=O)[C@H](Cc1cnc[nH]1)NC(=O)[C@H](CC(C)C)NC(=O)[C@H](CC(C)C)NC(=O)[C@H](C)N)C(=O)N[C@@H](CC(N)=O)C(=O)N[C@@H](CSSC[C@H](NC(=O)[C@H](CC(N)=O)NC(=O)[C@H](CC(C)C)NC(=O)CNC(=O)[C@H](Cc1cnc[nH]1)NC(=O)[C@H](Cc1cnc[nH]1)NC(=O)[C@H](CC(C)C)NC(=O)[C@H](CC(C)C)NC(=O)[C@H](C)NC(=O)[C@H](CC(N)=O)NC(=O)[C@H](CC(C)C)NC(=O)[C@@H](N)Cc1c[nH]c2ccccc12)C(=O)N[C@@H](C)C(=O)N[C@@H](CCCCN)C(=O)NCC(=O)N[C@H](C(=O)N[C@@H](CC(C)C)C(=O)N[C@@H](C)C(=O)O)C(C)C)C(=O)N[C@@H](C)C(=O)N[C@@H](CCCCN)C(=O)NCC(=O)N[C@H](C(=O)N[C@@H](CC(C)C)C(=O)N[C@@H](C)C(=O)O)C(C)C` [HALOCIDIN] (I: H-WLNALLHHGLNCAKGVLA-OH / II: H-ALLHHGLNCAKGVLA-OH; disulfide I:12-II:9), which Activity [1] is on record?
Answer: Active

Question: And the MIC [2]?
Answer: 64 µg/mL (≈ 18.6 µM)

Question: What about the MIC [3] of the same compound?
Answer: > 64 µg/mL

Question: What about the MIC [4] of the same compound?
Answer: 32 µg/mL

Question: And the Activity [11]?
Answer: Active

Question: And the MIC [6]?
Answer: 16 µg/mL (≈ 4.64 µM)

Question: What about the MIC [7] of the same compound?
Answer: 64 µg/mL (≈ 18.6 µM)

Question: And the MIC [8]?
Answer: > 64 µg/mL

Question: Which results are given for `CC[C@H](C)[C@H](NC(=O)CN)C(=O)NCC(=O)N[C@@H](C)C(=O)N[C@H](C(=O)N[C@@H](CC(C)C)C(=O)N[C@@H](CCCCN)C(=O)N[C@H](C(=O)N[C@@H](CC(C)C)C(=O)N[C@H](C(=O)N[C@H](C(=O)NCC(=O)N[C@@H](CC(C)C)C(=O)N1CCC[C@H]1C(=O)N[C@@H](C)C(=O)N[C@@H](CC(C)C)C(=O)N[C@H](C(=O)N[C@@H](CO)C(=O)N[C@@H](Cc1c[nH]c2ccccc12)C(=O)N[C@H](C(=O)N[C@@H](CCCCN)C(=O)N[C@@H](CCCNC(=N)N)C(=O)N[C@@H](CCCCN)C(=O)N[C@@H](CCCNC(=N)N)C(=O)N[C@@H](CCC(N)=O)C(=O)N[C@@H](CCC(N)=O)C(N)=O)[C@@H](C)CC)[C@@H](C)CC)[C@@H](C)O)[C@@H](C)O)C(C)C)C(C)C` [MELITTIN]?
Answer: Activity [9]: Toxic; Activity [10]: Active
